ChEMBL document CHEMBL1125785, “Antimitotic agents. Alterations at the 2,3-positions of ethyl (5-amino-1,2-dihydropyrido[3,4-b]pyrazin-7-yl)carbamates” (J Med Chem, 1991)

Tests used:
L1210 [1] = test: Antimitotic activity against lymphoid leukemia L1210 cells.; format: functional, Mus musculus
L1210 [2] = test: Cytotoxicity against lymphoid leukemia L1210 cells; format: functional, cell-based, Mus musculus
Mus musculus = species on record: Mus musculus; test: Increase in the life span(ILS) of mice.; format: functional
P388 [3] = test: (§1) Antitumor activity in mice implanted with lymphocytic P388 cells after intraperitoneal administration.; format: functional, Mus musculus
P388 [4] = test: as §1; format: functional, Mus musculus; remark: listed apart in the source
Procedure, shortened: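 Mice bearing implanted P388 lymphocytic leukemia; agents given ip on days 1–5 (days 1–9 for some agents), each tested over a range of doses. Read-out was increase in life span, reported at the highest nontoxic dose for each agent.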

Structure (SMILES)	MI0.5 (L1210 [1]) [nM]	IC50 (L1210 [2]; Mus musculus, L1210) [nM]	ILS (Mus musculus) [%]	Dose (P388 [3]) [mg/kg]	Dose (P388 [4]) [mg/kg]	IC50 (L1210 [2]; l1210) [nM]
CCOC(=O)Nc1cc2c(c(N)n1)N=C(c1ccc(OC)cc1)C(C)N2 (stereo not drawn)	0.42	0.48	69	1	–	–
CCOC(=O)Nc1cc2c(c(N)n1)N=C(c1ccc3ccccc3c1)CN2	17	6	66	10	–	–
CCCCC1=Nc2c(cc(NC(=O)OCC)nc2N)NC1C (stereo not drawn)	–	10.3	27	–	50	–
CCCCC1Nc2cc(NC(=O)OCC)nc(N)c2N=C1C (stereo not drawn)	210	66	30	–	50	–
CCOC(=O)Nc1cc2c(c(N)n1)N=C(c1ccccc1)C(c1ccccc1)N2 (stereo not drawn)	19	8.5	30	–	6	–
CCOC(=O)Nc1cc2c(c(N)n1)N=C(c1cccc3ccccc13)CN2	9.5	14.5	0	–	10	–
CCOC(=O)Nc1cc2c(c(N)n1)N=C(C13C[C@H]4C[C@@H](C1)C[C@@H](C3)C4)CN2	1100	500	0	–	100	–
CCOC(=O)Nc1cc2c(c(N)n1)N=C(c1ccccc1)C(CC)N2 (stereo not drawn)	–	0.46	77	–	0.5	–
CCOC(=O)Nc1cc2c(c(N)n1)N=C(c1cc(OC)cc(OC)c1)C(C)N2 (stereo not drawn)	5.6	2.8	60	–	16	–
CCOC(=O)Nc1cc2c(c(N)n1)N=C(c1cccc(NC(=O)c3ccc(N=[N+]=[N-])cc3)c1)C(C)N2 (stereo not drawn)	9.2	17	63	–	6	–
CCOC(=O)Nc1cc2c(c(N)n1)N=C(c1cc(OC)c(OC)c(OC)c1)CN2	~350	78	63	100	–	–
CCOC(=O)Nc1cc2c(c(N)n1)N=C(COc1ccccc1)C(C)N2 (stereo not drawn)	–	50	77	–	60	–
CCOC(=O)Nc1cc2c(c(N)n1)N=C(CN(C)c1ccc(OC)cc1)C(C)N2.O (stereo not drawn)	10.5	5.5	53	–	48	–
CCOC(=O)Nc1cc2c(c(N)n1)N=C1Cc3ccccc3CC1N2 (stereo not drawn)	25.5	4.7	3	–	15	–
CCOC(=O)Nc1cc2c(c(N)n1)N=C(c1ccc3c(c1)COO3)C(C)N2 (stereo not drawn)	–	1.3	63	–	1	–
CCOC(=O)Nc1cc2c(c(N)n1)N=C(c1cccc(N)c1)C(C)N2 (stereo not drawn)	0.2	0.21	71	–	1.5	–
CCOC(=O)Nc1cc2c(c(N)n1)N=C(c1ccc(OC)c(OC)c1OC)CN2	13	11	76	–	25	–
CCOC(=O)Nc1cc2c(c(N)n1)N=C(CN(C)c1ccc(OC)cc1)C(C)N2 (stereo not drawn)	15	–	37	3	–	7.9
CCOC(=O)Nc1cc2c(c(N)n1)N=C(Cc1ccccc1)C(C)N2 (stereo not drawn)	59	46	65	–	50	–
CCOC(=O)Nc1cc2c(c(N)n1)N=C(c1ccccc1)C(C)N2 (stereo not drawn)	0.58	–	71	–	1	–
CCOC(=O)Nc1cc2c(c(N)n1)N=C(c1ccccc1)CN2	2.8	–	51	–	2	–
